Measurements as given in ChEMBL document CHEMBL5380838, “Novel Aryl Sulfonamide Derivatives as NLRP3 Inflammasome Inhibitors for the Potential Treatment of Cancer” (J Med Chem, 2023).
Active and inactive are the calls of the source. No cut-off for these calls is given here.

Experiments:
[1] = Cmax in C57BL/6 mouse at 25 mg/kg, ip measured for 0.083 to 24 hrs by LC-MS/MS analysis; assay type: ADME, organism-based; parameters: time upper 24 hrs, dose 25 mg/kg, time lower 0.083 hrs, route ip; conditions: in vivo
Summary of the method: (§1)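 Female C57BL/6 mice, 8 weeks old, 25–30 g, given a single IP dose of 25 mg/kg. Sampling at 5 and 20 min and 1, 2, 3, 6, 8 and 24 h, 3 mice per timepoint; Li-heparin plasma from the cava vein. ACN/MeOH precipitation with diclofenac internal standard, then LC-MS/MS in ESI(−) MRM mode, range 1–2000 ng/mL. Noncompartmental analysis, linear trapezoidal AUC.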

[2] = tested on: THP-1; experiment: Suppression of caspase-1 expression in LPS-treated human THP-1 cells at 1 to 1000 nM incubated for 30 mins followed by ATP stimulation for 1 hr by […]; assay type: functional, cell-based; conditions: dose 1-1000 nM, time 90.0 min
Summary of the method: (§2)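 PMA-differentiated THP-1 cells (1 × 10^6/well) primed with LPS 1 µg/mL for 3 h, then DMSO or compound in serum-free medium for 30 min, then 5 mM ATP for 1 h. RIPA lysates (20 µg) and concentrated supernatants run on SDS-PAGE and western blotted for NLRP3, ASC, caspase-1 and IL-1β, normalized to GAPDH; three independent experiments.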

[3] = tested on: THP-1; experiment: Suppression of ASC expression in LPS-treated human THP-1 cells at 1 to 1000 nM incubated for 30 mins followed by ATP stimulation for 1 hr […]; assay type: functional, cell-based; conditions: dose 1-1000 nM, time 90.0 min; summary of the method: as §2
[4] = tested on: BMDM; experiment: Effect on NLRC4 inflammasome activation in LPS-treated mouse BMDM cells assessed as IL-1beta release at 1 uM incubated for 30 mins followed by Salmonella typhimurium flagellin stimulation for 2 hrs by ELISA method; assay type: functional, cell-based; conditions: time 150.0 min
Summary of the method: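 BMDMs primed with LPS 100 ng/mL for 3 h, then compound 1 µM in serum-free medium for 30 min, then flagellin 100 ng/mL for 2 h; supernatant mouse IL-1β by ELISA.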

[5] = tested on: BMDM; experiment: Effect on ASC level in LPS-treated mouse BMDM cells at 1 uM incubated for 30 mins followed by ATP stimulation for 1 hr by Hoechst staining based microscopy; assay type: functional, cell-based; conditions: time 90.0 min
Summary of the method: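 BMDMs primed with LPS 1 µg/mL for 2 h, given DMSO or compound 1 µM for 30 min, then 5 mM ATP for 1 h. Cells fixed in 4% PFA, permeabilized with 0.1% Triton X-100, stained with anti-ASC overnight at 4 °C plus fluorescent secondary, nuclei Hoechst 1 µM; confocal imaging with 63× oil objective.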

[6] = tested on: B16-F10; experiment: Effect on total caspase-1 expression in cytosolic luciferase-transfected mouse B16-F10 cells xenografted in C57BL/6 mouse at 25 mg/kg, ip administered thrice weekly measured after 14 days by Western blot analysis; assay type: functional, organism-based; conditions: time 14.0 day
Summary of the method: (§3)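 Tumors from luciferase-expressing B16-F10 grafts in C57BL/6 mice, dosed IP at 25 mg/kg thrice weekly (DMSO controls), were excised at endpoint and homogenized in sucrose/HEPES/IGEPAL lysis buffer. Lysates were western blotted and bands expressed as fold ratio over β-actin (n = 5).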

[7] = tested on: B16-F10; experiment: Effect on pro-IL-1beta expression in cytosolic luciferase-transfected mouse B16-F10 cells xenografted in C57BL/6 mouse at 25 mg/kg, ip administered thrice weekly measured after 14 days by Western blot analysis; assay type: functional, organism-based; conditions: time 14.0 day; summary of the method: as §3
[8] = tested on: B16-F10; experiment: Antiproliferative activity against cytosolic luciferase-transfected mouse B16-F10 cells xenografted in C57BL/6 mouse assessed as effect on cell growth at 25 mg/kg, ip administered thrice weekly measured after 5 days; assay type: functional, organism-based; conditions: time 5.0 day
[9] = Metabolic stability in human liver microsomes assessed as half life measured per mg protein at 1 uM measured upto 60 mins by LC-MS/MS analysis; assay type: ADME, Microsome
Summary of the method: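 Pooled human or CD-1 male mouse liver microsomes at 0.5 mg/mL with test compound 1 µM in 50 mM phosphate pH 7.4 and 3 mM MgCl2, preincubated 10 min at 37 °C. Percent parent remaining vs 0 min measured by LC-MS/MS. Cli = k/microsomal conc. × 1000; mean ± SD, n = 2.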

[10] = Tlast in C57BL/6 mouse at 25 mg/kg, ip measured for 0.083 to 24 hrs by LC-MS/MS analysis; assay type: ADME, organism-based; conditions: in vivo, time 0.083-24 hrs; summary of the method: as §1
[11] = AUC in C57BL/6 mouse at 25 mg/kg, ip measured for 0.083 to 24 hrs by LC-MS/MS analysis; conditions: in vivo

Cmax [1]: 1.67 µg/mL
half-life at 1 µM [9]: 30.5 min
Tlast [10]: 24 h
AUC [11]: 3880 ng/mL.hr
Compound: CC(C)[C@H](NS(=O)(=O)c1ccc([N+](=O)[O-])cc1)C(=O)Nc1c2c(cc3c1CCC3)CCC2
Activity [2]: inactive
Activity [3]: inactive
Activity [4]: inactive
Activity [5]: inactive
Activity [6]: inactive
Activity [7]: inactive
Activity [8]: inactive
